# Screening results from PubChem BioAssay.
# DAX1 inh-1: DAX1 (NR0B1) inhibitors, primary screen, cell-based, HEK293, Gal4-DAX1, luciferase luminescence; Nuclear receptor subfamily 0 group B member 1 (Homo sapiens), P51843; HEK293 Gal4-DAX1 luciferase reporter; inhibition, % at 6.75 µM; 0.99% of 340,000 active; AID 504766, 2011;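 active = inhibition above the mean over all tested compounds plus 3 SD, cut at about 4.2% in these data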;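 note: inhibition shows as a rise in luminescence from relieved DAX1 repression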
# Target sequence (P51843 207-470 limits assumed): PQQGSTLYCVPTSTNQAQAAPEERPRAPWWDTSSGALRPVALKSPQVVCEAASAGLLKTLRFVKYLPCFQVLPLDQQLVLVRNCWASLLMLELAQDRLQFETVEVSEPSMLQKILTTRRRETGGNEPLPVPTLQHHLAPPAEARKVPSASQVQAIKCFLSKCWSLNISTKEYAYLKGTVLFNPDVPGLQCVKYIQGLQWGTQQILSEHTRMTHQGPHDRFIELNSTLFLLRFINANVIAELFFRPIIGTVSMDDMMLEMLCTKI
# NR2E3 ag-1: NR2E3 agonists in two-hybrid cells, primary screen, cell-based, luminescence, CHO-S, Gal4-NCOR/VP16-NR2E3; 0.35% of 360,000 active; inhibition of corepressor binding, % at 3.98 µM; AID 602229, 2012; luciferase; Photoreceptor-specific nuclear receptor (Homo sapiens), Q9Y5X4;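 active = inhibition above the mean of all tested compounds plus 3 SD, cut at about 70% in these data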;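 note: higher means lower luciferase signal from less NR2E3 corepressor binding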
# SMARCA2 act: SMARCA2 (BRM) function activators, primary screen, cell-based, luminescence, high throughput. MG213 cells, MMTV-luciferase reporter, dexamethasone, overnight. activation, % at 9.1 µM. 1% of 370,000 active. AID 652017, 2013; in the data active = activation above about 7.8%
# JMJD2C inh: inhibitors of GASC-1 histone demethylase, primary screen, biochemical, fluorescence, DELFIA europium; 0.069% of 330,000 active; inhibition, % at 2.35 µM; AID 2099, 2009; Lysine-specific demethylase 4C (Homo sapiens), Q9H3R0; GST-JMJD2C(1-420) H3K9me3 demethylation;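 active = more than half of a compound's replicate wells show inhibition beyond 50%, single wells judged on their own value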;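 note: signal counts dimethyl H3K9 product captured on neutravidin plate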
# NR2E3 ag-2: inhibitors of NR2E3-RetCOR corepressor binding, primary screen, NR2E3 agonist project, biochemical, TR-FRET, GST-NR2E3, biotin-RetCOR; 0.12% of 320,000 active; 1536-well; AID 2300, 2010; inhibition of corepressor binding, % at 4.78 µM; Photoreceptor-specific nuclear receptor (Homo sapiens), Q9Y5X4;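 active = percent inhibition above the cutoff of mean plus 3 SD of all tested compounds, set per screening campaign, cut at about 20% in these data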
#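 Material: NR2E3–RetCOR corepressor complex / Amount: 1.35 nM GST-NR2E3 / Medium: Tris pH 7.5 / Compound: single nominal compound dose of 4.8 µM / Incubation: 5 h at 4 °C / Technique: TR-FRET, Eu(K)-anti-GST donor, streptavidin-D2 acceptor, ex 340, em 617/671 nm / Read-out basis: percent loss of FRET ratio relative to control wells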
# DAX1 inh-2: DAX1 (NR0B1) inhibitors on StAR promoter, primary screen, cell-based, luminescence, SF-1 (NR5A1), full-length DAX-1. HEK293T StAR-luciferase reporter, SF-1/DAX-1 repression relief. inhibition, % at 6.8 µM. 1.1% of 370,000 active;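 active = inhibition above the mean over all tested compounds plus 3 SD, cut at about 3.6% in these data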;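 note: higher inhibition means more luminescence from relief of DAX-1 repression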
# Numbers stand for hits; . = inactive; / = no result given. Shown are actives, neighbours in structure and some others; about 3.2% of the full set was active somewhere.
SMILES,DAX1 inh-1,NR2E3 ag-1,SMARCA2 act,JMJD2C inh,NR2E3 ag-2,DAX1 inh-2
COCCNC(=O)/C(C#N)=C/c1cc(C)n(C2CCCCC2)c1C,.,.,.,.,.,4.0
CCCC(=O)Nc1ccc(S(=O)(=O)N2CCc3ccccc32)cc1,4.8,.,.,/,/,.
COC(=O)[C@]12C[C@H](CC(=O)N3CCC(c4ccccc4)CC3)C(=O)N(CCC3=CCCCC3)C1=C[C@H](C(C)C)O[C@@H]2C1CC1,/,/,.,/,/,.
C[C@H]1COc2cc(F)ccc2S(=O)(=O)N1C,/,/,.,/,/,.
O=C(CCS(=O)(=O)c1ccccc1)Nc1nc2cc3c(cc2s1)OCO3,4.9,.,.,.,.,.
O=S1(=O)CC(O)C(Nc2ccccc2)C1 (stereo not drawn),.,.,.,.,.,.
COC(=O)C1CN(Cc2ccc(OC)cc2)CCS(=O)(=O)N1Cc1ccccc1 (stereo not drawn),/,/,.,/,/,.
C=CCN1C(=O)[C@@H](CC(=O)N2CCCC2)[C@]2(C(=O)OC)CCCCC=C12,/,/,.,/,/,.
CSc1nc2c(C)c(C)c(C)c(C)c2[nH]1,5.1,.,.,.,.,.
O=C(CSc1nc2ccccc2nc1N1CCCCC1)N1CCN(C(c2ccccc2)c2ccc(Cl)cc2)CC1 (stereo not drawn),/,/,.,/,/,.
Cc1ccc(-n2nnnc2SCC(=O)Nc2ccc3c(c2)OCCO3)cc1C,.,.,.,.,.,.
Cc1ccc(Cl)c2c(N=Nc3ccccc3)c(O)[nH]c12,6.3,.,.,.,/,.
CCOC(=O)[C@]12CCCC=C1N(Cc1ccccc1)C(=O)[C@H](CC(=O)NCc1cccc(C(F)(F)F)c1)C2,/,/,.,/,/,.
O=C(COC(=O)c1c[nH]c2ccccc12)NC1CCCC1,.,.,.,.,.,.
CC(=O)c1cccc(NC(=O)COC(=O)CCc2ccc(S(=O)(=O)N3CCOCC3)cc2)c1,4.3,.,.,.,.,.
Fc1ccccc1NC(=S)N1CCC(c2ccccc2)C1 (stereo not drawn),.,.,.,.,.,.
Fc1ccc(NC(=S)N2CCc3ccccc3C2)c(F)c1,5.6,.,.,.,.,.
O=C(COC(=O)C1=COCCO1)Nc1ccccc1,4.4,.,.,.,.,.
CCN(CC)c1ccc(NC(=O)C2CCCC2)cc1,4.6,.,.,.,.,.
O=C(Nc1ccccc1C(F)(F)F)c1cc2ccccc2o1,5.2,.,.,.,.,.
COc1cccc(CNC(=O)CCNS(=O)(=O)c2cccc3nsnc23)c1,8.6,.,.,.,.,.
CCc1c(O)nc(SCC(=O)c2ccccc2)n(-c2ccccc2)c1=O,.,.,.,.,.,.
Cc1cc(C(=O)CSc2ncccn2)c(C)n1-c1cccc(F)c1,.,.,.,.,.,4.3
O=C(Nc1ccccc1O)c1ccc(Cl)cc1,4.4,.,.,.,.,.
COc1ccc(Cn2ccc3ccc(-c4ccc5ccn(C(=O)c6ccccc6C)c5c4)cc32)cc1,/,/,.,/,/,.
SMILES,DAX1 inh-1,NR2E3 ag-1,SMARCA2 act,JMJD2C inh,NR2E3 ag-2,DAX1 inh-2
COc1cccc(-c2ccc(CC[C@H]3O[C@H]4CC[C@@H](CO)O[C@H]4C[C@H]3NS(C)(=O)=O)cc2)c1,/,/,.,/,/,.
COc1cc(C)c(S(=O)(=O)Nc2ccccc2F)cc1C,.,.,.,.,.,.
Cc1c(C(N)=O)c(N)c(C(=O)c2ccccc2)n1-c1ccccc1,5.0,.,.,.,.,.
Cc1ccc2nc(-c3ccc(F)cc3)c(Cc3ccsc3)n2c1,/,/,.,/,/,.
O=C(CCS(=O)(=O)c1ccccc1)Nc1nc2cc3c(cc2s1)OCCO3,.,.,.,.,.,.
Cc1cc(=O)n2[nH]c(-c3ccc(F)cc3)cc2n1,.,.,.,.,.,.
Cc1ccc(-c2nc3ccccc3nc2NN)cc1,5.1,.,.,.,.,.
CCNC(=O)C(=O)Nc1ccc([N+](=O)[O-])cc1,4.7,.,.,.,.,.
CCOc1ccc(NC(=O)CSc2nnc(-c3n[nH]c4c3CCC4)n2N)cc1,/,/,.,/,/,.
O=C(Cc1ccc(Br)cc1)NC1CCCc2ccccc21 (stereo not drawn),.,.,.,.,.,.
CCOC(=O)N1CCN(c2c(NCCN3CCCCC3CC)c(=O)c2=O)CC1 (stereo not drawn),.,.,.,.,.,4.2
O=C(NC1CCCCC1)N(Cc1cc2cc3c(cc2[nH]c1=O)OCCO3)C1CCCCC1,4.8,.,.,.,.,.
COc1ccc(C(CCOC(=O)Oc2ccccc2)c2cc(OC)cc(OC)c2)cc1 (stereo not drawn),/,/,.,/,/,.
COCCN(C[C@@H]1[C@H](c2ccccc2)[C@H](CO)N1c1nc(C)c(C)s1)S(=O)(=O)c1ccccc1[N+](=O)[O-],/,/,.,/,/,.
Cc1cc(C)c(C)c(S(=O)(=O)N2CCN(c3ccccn3)CC2)c1C,.,.,.,.,.,.
Cc1c(C(=O)N2CCC[C@H]2C(N)=O)oc2c(F)cccc12,6.0,.,.,.,/,.
O[C@@H]1C[C@H](c2ccc(Cl)cc2)N(CC2CCCCC2)C[C@H]1n1cc(C2CC2)nn1,.,.,7.9,/,/,.
COc1ccc(-c2cc(C(=O)N=Nc3c(O)[nH]c4ccccc34)[nH]n2)cc1,/,/,.,/,/,.
Cc1cccc(N/C=C/C(=O)c2ccc(Cl)cc2)c1,4.7,.,.,.,.,.
c1ccc(-c2csc(-c3ccncc3)n2)cc1,.,.,.,.,.,.
COc1ccc(-c2cc(-c3ccccc3)no2)cc1,.,.,.,.,.,4.0
CCc1ccc(NC(=O)Nc2ccc3c(c2)CCC3)cc1,.,.,.,.,.,3.7
CCCCN1CC(COCc2ccccc2)Oc2cccc(Sc3ccc(OC)c(OC)c3)c2S1(=O)=O (stereo not drawn),/,/,.,/,/,4.2
Cc1ccc(S(=O)(=O)CCC(=O)Nc2cccc([N+](=O)[O-])c2)cc1,7.3,.,.,.,.,.
O=[N+]([O-])c1ccc(NN=Cc2cccc(O)c2)nc1,5.6,.,.,/,/,.
COc1ccc(C2CC(=O)c3c(O)cc(O)cc3O2)cc1O (stereo not drawn),4.8,.,.,/,/,.
CCOC(=O)CC(=O)Nc1nnc(C(C)C)s1,5.3,.,.,.,.,.
CC(NCc1ccco1)C(=O)N1CCCN(C)CC1 (stereo not drawn),/,/,.,/,/,.
